Test results taken from ChEMBL document CHEMBL1177676, “Synthesis and biological evaluation of cytotoxic activity of novel anthracene L-rhamnopyranosides” (Bioorg Med Chem, 2010).
Active and inactive are the calls of the source. No cut-off for these calls is given here.

Columns and labels:
[1] = system: HL-60; experiment: Cytotoxicity against human HL60 cells after 72 hrs by MTT assay; format: functional, cell-based; conditions: HL-60, 72 h
Method in brief: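 Leukemia cells seeded in 96-well plates and exposed in triplicate to graded compound concentrations for 72 h at 37 °C. Viability was read by MTT. IC50 was derived by the Logit method from at least three independent experiments.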

[2] = system: KB; experiment: Cytotoxicity against human KB cells after 72 hrs by MTT assay; format: functional, cell-based
[3] = system: MDA-MB-231; experiment: Cytotoxicity against human MDA-MB-231 cells after 72 hrs by MTT assay; format: functional, cell-based; conditions: MDA-MB-231, 72 h
[4] = target: DNA topoisomerase 2-alpha (Homo sapiens) (UniProt P11388); experiment: Inhibition of DNA topoisomerase 2 alpha assessed as ATP-dependent decatenation of DNA in cell free system
DNA topoisomerase 2-alpha (Homo sapiens), sequence (P11388 whole entry): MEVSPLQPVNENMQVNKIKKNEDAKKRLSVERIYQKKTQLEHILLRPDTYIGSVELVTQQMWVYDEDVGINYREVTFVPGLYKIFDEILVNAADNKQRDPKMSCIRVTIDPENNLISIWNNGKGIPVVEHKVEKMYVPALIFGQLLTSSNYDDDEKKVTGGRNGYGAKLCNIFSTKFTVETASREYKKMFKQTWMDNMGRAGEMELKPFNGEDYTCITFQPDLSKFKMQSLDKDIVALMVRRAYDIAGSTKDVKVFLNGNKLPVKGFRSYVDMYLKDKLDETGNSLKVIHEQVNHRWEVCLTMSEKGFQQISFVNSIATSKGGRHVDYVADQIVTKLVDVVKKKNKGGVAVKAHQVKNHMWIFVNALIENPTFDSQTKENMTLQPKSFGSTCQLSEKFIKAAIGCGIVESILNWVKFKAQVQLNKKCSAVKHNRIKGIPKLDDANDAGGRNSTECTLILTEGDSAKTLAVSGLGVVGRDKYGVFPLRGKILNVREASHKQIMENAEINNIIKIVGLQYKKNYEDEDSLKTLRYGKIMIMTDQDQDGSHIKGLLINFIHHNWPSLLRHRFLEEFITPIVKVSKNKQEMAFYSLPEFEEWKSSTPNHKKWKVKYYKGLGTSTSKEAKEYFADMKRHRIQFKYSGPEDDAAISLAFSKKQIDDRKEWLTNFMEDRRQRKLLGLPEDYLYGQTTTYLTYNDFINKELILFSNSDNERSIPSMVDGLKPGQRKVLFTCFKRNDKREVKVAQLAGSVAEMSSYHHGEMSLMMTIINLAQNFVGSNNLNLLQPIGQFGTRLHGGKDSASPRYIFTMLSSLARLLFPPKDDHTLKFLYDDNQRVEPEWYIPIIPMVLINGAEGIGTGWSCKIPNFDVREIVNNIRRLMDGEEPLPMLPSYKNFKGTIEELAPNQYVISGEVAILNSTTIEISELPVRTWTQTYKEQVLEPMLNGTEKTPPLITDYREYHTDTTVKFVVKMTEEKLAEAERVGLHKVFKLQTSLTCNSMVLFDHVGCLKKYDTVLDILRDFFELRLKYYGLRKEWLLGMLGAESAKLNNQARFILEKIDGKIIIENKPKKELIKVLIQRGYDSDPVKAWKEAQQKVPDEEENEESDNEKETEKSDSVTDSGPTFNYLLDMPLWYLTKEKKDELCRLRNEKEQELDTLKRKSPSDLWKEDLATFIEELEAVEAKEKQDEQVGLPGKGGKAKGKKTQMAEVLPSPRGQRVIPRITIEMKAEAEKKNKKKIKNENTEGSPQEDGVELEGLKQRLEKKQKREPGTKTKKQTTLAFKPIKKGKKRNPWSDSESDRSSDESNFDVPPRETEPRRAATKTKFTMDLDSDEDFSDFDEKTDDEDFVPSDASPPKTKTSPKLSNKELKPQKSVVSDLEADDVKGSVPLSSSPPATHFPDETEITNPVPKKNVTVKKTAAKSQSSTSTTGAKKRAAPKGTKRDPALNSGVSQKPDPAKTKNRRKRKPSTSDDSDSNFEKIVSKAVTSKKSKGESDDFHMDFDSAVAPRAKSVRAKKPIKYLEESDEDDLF

With CC(=O)O[C@@H]1[C@@H](O)[C@@H](O)[C@H](Oc2cc(O)c3c(c2)C(=O)c2cc(C)cc(O)c2C3=O)O[C@H]1C the IC50 [1] was > 20 µM, the IC50 [2] was > 20 µM and the IC50 [3] was 7.9 µM. The inhibition [4] was “Active”.
In the case of Cc1cc(O)c2c(c1)C(=O)c1cc(O)cc(O)c1C2=O [EMODIN], the IC50 [1] is reported as > 20 µM, the IC50 [2] is reported as > 20 µM and the IC50 [3] is reported as > 20 µM.
Work on CC(=O)Oc1cc(C)cc2c1C(=O)c1c(OC(C)=O)cc(O[C@@H]3O[C@@H](C)[C@H](OC(C)=O)[C@@H](OC(C)=O)[C@H]3OC(C)=O)cc1C2OC(C)=O (mixture of isomers) yielded an IC50 [1] of 1.5 µM, an IC50 [2] of 1.1 µM and an IC50 [3] of 1.7 µM. The inhibition [4] was “Active”.
CCCC(=O)O[C@@H]1[C@@H](O)[C@H](C)O[C@@H](Oc2cc(O)c3c(c2)C(=O)c2cc(C)cc(O)c2C3=O)[C@@H]1OC(=O)CCC was tested, and the IC50 [1] was > 20 µM, the IC50 [2] was > 20 µM and the IC50 [3] was > 20 µM.
For COc1cc(C)cc2c1C(=O)c1c(OC)cc(O[C@@H]3O[C@@H](C)[C@H](O)[C@@H](OC(C)=O)[C@H]3OC(C)=O)cc1C2=O, the IC50 [1] was > 20 µM, the IC50 [2] was > 20 µM and the IC50 [3] was > 20 µM.
In the case of CC(=O)O[C@@H]1[C@@H](OC(C)=O)[C@@H](O)[C@H](Oc2cc(O)c3c(c2)C(=O)c2cc(C)cc(O)c2C3=O)O[C@H]1C, the IC50 [1] is reported as > 20 µM, the IC50 [2] is reported as > 20 µM and the IC50 [3] is reported as 1.2 µM.
CC(=O)O[C@@H]1[C@@H](O[C@@H]2O[C@@H](C)[C@H](O)[C@@H](OC(C)=O)[C@H]2OC(C)=O)[C@H](C)O[C@@H](Oc2cc(O)c3c(c2)C(=O)c2cc(C)cc(O)c2C3=O)[C@@H]1OC(C)=O was tested, and the IC50 [1] was 11.8 µM, the IC50 [2] was 8.3 µM and the IC50 [3] was > 20 µM. The inhibition [4] was “Active”.
Compound CC(=O)OC1c2cc(C)cc(O)c2C(=O)c2c(O)cc(O[C@@H]3O[C@@H](C)[C@H](O)[C@@H](OC(C)=O)[C@H]3OC(C)=O)cc21 (mixture of isomers) has an IC50 [1] of 0.8 µM, an IC50 [2] of 0.3 µM and an IC50 [3] of 0.4 µM.
CC(=O)O[C@@H]1[C@@H](O)[C@H](C)O[C@@H](Oc2cc(O)c3c(c2)C(=O)c2cc(C)cc(O)c2C3=O)[C@@H]1OC(C)=O was tested, and the IC50 [1] was 3.6 µM, the IC50 [2] was 1.1 µM and the IC50 [3] was > 20 µM. The inhibition [4] was “Active”.
With CC(=O)O[C@@H]1[C@@H](O)[C@@H](OC(C)=O)[C@H](Oc2cc(O)c3c(c2)C(=O)c2cc(C)cc(O)c2C3=O)O[C@H]1C the IC50 [1] was > 20 µM, the IC50 [2] was > 20 µM and the IC50 [3] was > 20 µM.
